The text below walks through data of ChEMBL document CHEMBL1140074, “Aminoacyl-anthraquinone conjugates as telomerase inhibitors: synthesis, biophysical and biological evaluation” (J Med Chem, 2008).

Molecules are shown by their SMILES. Some results are limits rather than exact numbers.

The species entered for experiment [1] is Homo sapiens. Kind of experiment: Binding affinity to human telomeric DNA sequence assessed as stabilization of G-quadruplex at 10 uM by thermal denaturation. A digest of the protocol: (§1)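 Fluorescence melting in a LightCycler of 0.25 µM telomeric oligonucleotide HTS (5'-FAM, 3'-methyl red) in LiP buffer (10 mM LiOH, 50 mM KCl, pH 7.4 with H3PO4). Samples were denatured at 95 °C for 5 min, then cooled and reheated at 0.5 °C/min in 1 °C steps with 2 min equilibration per step. Excitation 488 nm, emission 520 nm. ΔTm was taken relative to ligand-free DNA.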

The species named for experiment [2] is Homo sapiens. As to the kind of experiment: Binding affinity to human telomeric DNA sequence assessed as stabilization of G-quadruplex at 1 uM by thermal denaturation. Summed up:
as §1

Experiment [3] addresses DNA polymerase I, thermostable (Thermus aquaticus, UniProt P19821). As to the kind of experiment: Inhibition of Taq polymerase. Summed up: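 PCR with 2.5 ng pBR322 template and primers Tup/Tdown (0.5 µM) amplifying plasmid bases 906-1064. Compounds tested from 20 nM to 40 µM. Run 25 cycles of 94 °C, 65 °C and 72 °C (30 s each). Products resolved on 2% agarose in TBE and stained with ethidium bromide.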

Experiment [4] concerns the target Telomerase reverse transcriptase (Homo sapiens, UniProt O14746). Kind of experiment: Inhibition of telomerase in human JR8 cells by TRAP assay. The class given is cell-based. A digest of the protocol:
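Telomerase source was a CHAPS lysate of exponentially growing JR8 cells (500 ng protein per reaction). Elongation 30 min at 30 °C, then 30 PCR cycles. Products run on 10% PAGE with phosphorimager read-out, in triplicate. Drug levels kept below those inhibiting Taq.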

The next experiment relates to HeLa. Kind of experiment: Cytotoxicity against human HeLa cells expressing telomerase after 96 hrs by MTT assay. The class given is functional, cell-based. A digest of the protocol:
(§2)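 Cells grown in DMEM with 10% heat-inactivated FCS, penicillin/streptomycin, 37 °C, 5% CO2. Plated at 10000 cells/well and left overnight, then exposed to eight serial dilutions in triplicate for 96 h. MTT added to 0.8 mg/mL final for 2 h, formazan dissolved in DMSO, absorbance read at 540 nm. IC50 from sigmoidal dose-response fits.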
In general terms: Tetrazolium dyes change colour on reduction, which living cells bring about.

Experiment [5] in a line: Cytotoxicity against human 293T cells expressing telomerase after 96 hrs by MTT assay. It counts as cell-based. The following applies: HEK-293T. A digest of the protocol:
as §2

DNA polymerase I, thermostable, sequence (P19821 whole entry): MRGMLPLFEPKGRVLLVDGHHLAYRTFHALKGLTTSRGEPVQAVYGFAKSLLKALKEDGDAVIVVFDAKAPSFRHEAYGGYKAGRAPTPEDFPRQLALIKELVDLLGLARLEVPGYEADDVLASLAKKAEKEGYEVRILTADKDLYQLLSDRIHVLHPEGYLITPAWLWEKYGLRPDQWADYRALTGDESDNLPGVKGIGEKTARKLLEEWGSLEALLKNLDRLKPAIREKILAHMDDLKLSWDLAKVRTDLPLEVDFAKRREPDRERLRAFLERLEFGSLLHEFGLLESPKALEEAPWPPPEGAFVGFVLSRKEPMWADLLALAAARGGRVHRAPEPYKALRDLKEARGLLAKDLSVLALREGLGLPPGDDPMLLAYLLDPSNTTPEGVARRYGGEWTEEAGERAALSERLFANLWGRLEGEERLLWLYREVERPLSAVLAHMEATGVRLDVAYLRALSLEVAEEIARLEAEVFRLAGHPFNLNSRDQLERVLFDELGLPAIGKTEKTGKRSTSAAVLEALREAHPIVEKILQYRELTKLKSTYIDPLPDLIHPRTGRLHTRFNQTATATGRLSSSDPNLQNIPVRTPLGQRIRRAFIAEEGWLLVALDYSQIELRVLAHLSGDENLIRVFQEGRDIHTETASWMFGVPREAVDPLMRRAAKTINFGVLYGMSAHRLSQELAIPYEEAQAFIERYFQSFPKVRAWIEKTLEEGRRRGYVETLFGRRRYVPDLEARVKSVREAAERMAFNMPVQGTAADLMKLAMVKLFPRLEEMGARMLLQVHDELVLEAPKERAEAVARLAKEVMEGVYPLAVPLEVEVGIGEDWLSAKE
Telomerase reverse transcriptase, sequence (O14746 whole entry): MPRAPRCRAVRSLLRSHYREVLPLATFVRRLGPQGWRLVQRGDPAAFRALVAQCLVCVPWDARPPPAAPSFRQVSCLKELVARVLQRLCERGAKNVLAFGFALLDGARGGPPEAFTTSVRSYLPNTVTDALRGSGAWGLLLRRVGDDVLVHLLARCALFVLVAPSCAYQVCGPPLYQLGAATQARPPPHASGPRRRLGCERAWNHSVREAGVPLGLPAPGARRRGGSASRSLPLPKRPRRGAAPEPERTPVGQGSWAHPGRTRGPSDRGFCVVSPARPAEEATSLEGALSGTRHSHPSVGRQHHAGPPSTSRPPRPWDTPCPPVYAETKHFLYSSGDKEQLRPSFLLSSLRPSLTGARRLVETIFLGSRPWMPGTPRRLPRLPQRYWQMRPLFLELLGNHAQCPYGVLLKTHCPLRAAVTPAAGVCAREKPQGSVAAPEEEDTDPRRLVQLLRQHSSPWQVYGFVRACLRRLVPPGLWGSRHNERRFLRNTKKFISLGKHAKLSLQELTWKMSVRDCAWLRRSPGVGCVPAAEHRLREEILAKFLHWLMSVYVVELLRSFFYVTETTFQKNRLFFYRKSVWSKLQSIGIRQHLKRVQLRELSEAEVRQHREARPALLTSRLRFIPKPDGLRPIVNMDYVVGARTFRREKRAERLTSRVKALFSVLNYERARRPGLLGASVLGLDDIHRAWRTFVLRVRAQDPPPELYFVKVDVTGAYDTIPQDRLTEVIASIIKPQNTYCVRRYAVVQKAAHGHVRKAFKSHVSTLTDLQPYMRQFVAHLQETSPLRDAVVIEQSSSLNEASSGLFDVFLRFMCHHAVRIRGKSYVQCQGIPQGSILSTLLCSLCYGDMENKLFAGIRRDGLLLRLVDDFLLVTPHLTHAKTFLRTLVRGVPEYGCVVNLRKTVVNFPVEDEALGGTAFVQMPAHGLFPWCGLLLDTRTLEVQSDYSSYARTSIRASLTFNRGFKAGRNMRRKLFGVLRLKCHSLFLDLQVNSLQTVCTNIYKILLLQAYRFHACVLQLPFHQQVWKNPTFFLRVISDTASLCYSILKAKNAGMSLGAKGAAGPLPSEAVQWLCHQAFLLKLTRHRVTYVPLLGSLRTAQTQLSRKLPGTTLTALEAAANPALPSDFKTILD

Broadly, the ΔTm is the change in melting temperature against a reference sample. By EC50 is commonly meant the midpoint of the concentration-response curve. Read a low EC50 as greater potency. What is called IC50 is the concentration needed to halve the response being measured. Read a low IC50 as greater potency. Regarding `NCCNC(=O)c1ccc2c(c1)C(=O)c1ccc(C(=O)NCCN)cc1C2=O`, the ΔTm is 9 °C in the experiment listed under Homo sapiens [1] and 2 °C in the experiment listed under Homo sapiens [2]. The EC50 in experiment [3] came out at 20 µM; in experiment [4], 5 µM. The results for the IC50 (with HeLa; in experiment [5]) were 40 µM and 86 µM, respectively.

As to `CC[C@H](C)[C@H](N)C(=O)NCC(=O)Nc1ccc2c(c1)C(=O)c1ccc(NC(=O)CNC(=O)[C@@H](N)[C@@H](C)CC)cc1C2=O`, the values for the ΔTm in the experiment filed under Homo sapiens [1] and in the experiment listed under Homo sapiens [2] were 4.3 °C and 0.8 °C, respectively. For the same compound, the EC50 was more than 40 µM in experiment [3] and 25 µM in experiment [4]. The results for the IC50 (with HeLa; in experiment [5]) were 18 µM and 42 µM, respectively.

Turning to `NCCCC[C@H](N)C(=O)NCCC(=O)Nc1ccc2c(c1)C(=O)c1ccc(NC(=O)CCNC(=O)[C@@H](N)CCCCN)cc1C2=O`, the values for the ΔTm in the experiment filed under Homo sapiens [1] and in the experiment listed under Homo sapiens [2] were 17.2 °C and 6.6 °C, respectively. Also, the values for the EC50 in experiment [3] and in experiment [4] were 10 µM and 0.8 µM, respectively. Besides, the IC50 is 100 µM with HeLa and more than 100 µM in experiment [5].
